From ChEMBL document CHEMBL4038321, “Design, Synthesis, and Pharmacokinetics of a Bone-Targeting Dual-Action Prodrug for the Treatment of Osteoporosis” (J Med Chem, 2017)

How the values were obtained:
Plasma [1] = assay: Drug metabolism in rat plasma assessed as tritium label liberation preincubated with rat plasma followed by bovine bone powder addition measured after 30 mins; type: ADME, cell-free; details: 0.5 h
In short: (§1)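 Tritium-labelled conjugate incubated in rat plasma at 37 °C. At fixed times the incubate was stirred with bovine bone powder to adsorb intact conjugate and any cleaved bisphosphonate. Unbound radioactivity in the supernatant was then counted as liberated label.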

Plasma [2] = assay: Drug metabolism in rat plasma assessed as tritium label liberation preincubated with rat plasma followed by bovine bone powder addition measured after 4 hrs; type: ADME, cell-free; in short: as §1
Plasma [3] = assay: Drug metabolism in rat plasma assessed as tritium label liberation preincubated with rat plasma followed by bovine bone powder addition measured after 24 hrs; type: ADME, cell-free; in short: as §1
Serum = assay: Drug metabolism in rat serum assessed as tritium label liberation preincubated with bovine bone powder followed by rat serum addition measured after 24 hrs; type: ADME, cell-free
In short: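 Tritium-labelled conjugate first bound to bovine bone powder for 30 min in buffer. The powder was filtered, resuspended and incubated in fresh rat serum. Buffer and inactivated serum were run alongside. Tritium liberated after 24 h was measured.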

Rattus norvegicus [4] = assay: Toxicity in Sprague-Dawley rat at 31 uCi, iv administered via tail vein after 6 hrs; type: organism-based; details: in vivo
In short: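 Three female Sprague Dawley rats, about 23 weeks old on arrival, received an IV tail-vein injection of 5 mg/kg conjugate with 31.0 µCi [3H] per rat. Vehicle was 10% Poloxamer 188 adjusted to pH 8.0 with NaHCO3 and diluted 1:1 with PBS. Tolerability was observed over 6 h with blood sampling, and the study ended at 6 h.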

Liver [5] = assay: Drug uptake in Sprague-Dawley rat liver at 31 uCi, iv after 6 hrs by scintillation counting method; type: ADME, organism-based; details: in vivo
In short: (§2)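 Three female Sprague Dawley rats, about 23 weeks old. IV tail-vein dose of 5 mg/kg 3H-conjugate (31.0 µCi/rat) in 10% Poloxamer 188, pH 8.0 with NaHCO3, diluted 1:1 with PBS. Blood was drawn at 0.5 to 6 h. At 6 h tissues, including long bones, were taken and analysed for radioactivity by oxidation and scintillation counting.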

Bone [6] = assay: Drug uptake in Sprague-Dawley rat bone at 31 uCi, iv after 6 hrs by scintillation counting method; type: ADME, organism-based, Bone element; details: in vivo; in short: as §2
Bone [7] = assay: Drug uptake in Sprague-Dawley rat bone at 8.9 uCi, iv administered as bolus dose after 6 hrs; type: ADME, organism-based, Bone element; details: in vivo
In short: (§3)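 Female Sprague Dawley rats, about 13 weeks old, in five groups of three. Single IV tail-vein bolus of mixed 3H-conjugate (8.90 µCi/rat) and 14C-conjugate (1.77 µCi/rat), total dose 5.0 mg/kg. Vehicle was 10% Poloxamer 188, brought to pH 8.0 with NaHCO3, then diluted with an equal volume of PBS. Groups were killed at 6 h, 1, 7, 14 and 28 days. Tissues and femurs were incinerated in a biological oxidizer. Values are % of administered dose, with skeleton taken as 8% of body weight, averaged over three rats.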

Bone [8] = assay: Drug uptake in Sprague-Dawley rat bone at 8.9 uCi, iv administered as bolus dose after 1 day; type: ADME, organism-based, Bone element; details: in vivo, 24 h; in short: as §3
Bone [9] = assay: Drug uptake in Sprague-Dawley rat bone at 8.9 uCi, iv administered as bolus dose after 7 days; type: ADME, organism-based, Bone element; details: in vivo, 168 h; in short: as §3
Bone [10] = assay: Drug uptake in Sprague-Dawley rat bone at 8.9 uCi, iv administered as bolus dose after 14 days; type: ADME, organism-based, Bone element; details: in vivo, 336 h; in short: as §3
Liver [11] = assay: Drug uptake in Sprague-Dawley rat liver at 8.9 uCi, iv administered as bolus dose after 6 hrs; type: ADME, organism-based; details: in vivo; in short: as §3
Liver [12] = assay: Drug uptake in Sprague-Dawley rat liver at 8.9 uCi, iv administered as bolus dose after 1 day; type: ADME, organism-based; details: in vivo, 24 h; in short: as §3
Liver [13] = assay: Drug uptake in Sprague-Dawley rat liver at 8.9 uCi, iv administered as bolus dose after 7 days; type: ADME, organism-based; details: in vivo, 168 h; in short: as §3
Liver [14] = assay: Drug uptake in Sprague-Dawley rat liver at 8.9 uCi, iv administered as bolus dose after 14 days; type: ADME, organism-based; details: in vivo, 336 h; in short: as §3
Spleen [15] = assay: Drug uptake in Sprague-Dawley rat spleen at 8.9 uCi, iv administered as bolus dose after 6 hrs; type: ADME, organism-based; details: in vivo
In short: (§4)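 Female Sprague Dawley rats, about 13 weeks old on arrival, in five groups of three. Single IV tail-vein bolus of mixed [3H]- and [14C]-labelled conjugate (8.90 and 1.77 µCi/rat), total 5.0 mg/kg. Vehicle was 10% Poloxamer 188 adjusted to pH 8.0 with NaHCO3, then diluted with an equal volume of PBS. Groups killed at 6 h, 1, 7, 14 and 28 days. Spleen radioactivity measured by oxidizer incineration and reported as percent of administered dose, averaged over three rats.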

Spleen [16] = assay: Drug uptake in Sprague-Dawley rat spleen at 8.9 uCi, iv administered as bolus dose after 1 day; type: ADME, organism-based; details: in vivo, 24 h; in short: as §4
Spleen [17] = assay: Drug uptake in Sprague-Dawley rat spleen at 8.9 uCi, iv administered as bolus dose after 7 days; type: ADME, organism-based; details: in vivo, 168 h; in short: as §4
Spleen [18] = assay: Drug uptake in Sprague-Dawley rat spleen at 8.9 uCi, iv administered as bolus dose after 14 days; type: ADME, organism-based; details: in vivo, 336 h; in short: as §4
Kidney [19] = assay: Drug uptake in Sprague-Dawley rat kidney at 8.9 uCi, iv administered as bolus dose after 6 hrs; type: ADME, organism-based; details: in vivo; in short: as §3
Kidney [20] = assay: Drug uptake in Sprague-Dawley rat kidney at 8.9 uCi, iv administered as bolus dose after 1 day; type: ADME, organism-based; details: in vivo, 24 h; in short: as §3
Kidney [21] = assay: Drug uptake in Sprague-Dawley rat kidney at 8.9 uCi, iv administered as bolus dose after 7 days; type: ADME, organism-based; details: in vivo, 168 h; in short: as §3
Kidney [22] = assay: Drug uptake in Sprague-Dawley rat kidney at 8.9 uCi, iv administered as bolus dose after 14 days; type: ADME, organism-based; details: in vivo, 336 h; in short: as §3
Heart [23] = assay: Drug uptake in Sprague-Dawley rat heart at 8.9 uCi, iv administered as bolus dose after 6 hrs; type: ADME, organism-based; details: in vivo; in short: as §3
Heart [24] = assay: Drug uptake in Sprague-Dawley rat heart at 8.9 uCi, iv administered as bolus dose after 1 day; type: ADME, organism-based; details: in vivo, 24 h; in short: as §3
Heart [25] = assay: Drug uptake in Sprague-Dawley rat heart at 8.9 uCi, iv administered as bolus dose after 7 days; type: ADME, organism-based; details: in vivo, 168 h; in short: as §3
Brain [26] = assay: Drug uptake in Sprague-Dawley rat brain at 8.9 uCi, iv administered as bolus dose after 6 hrs; type: ADME, organism-based; details: in vivo; in short: as §3
Brain [27] = assay: Drug uptake in Sprague-Dawley rat brain at 8.9 uCi, iv administered as bolus dose after 1 day; type: ADME, organism-based; details: in vivo, 24 h; in short: as §3
[28] = Drug metabolism in rat plasma at 100 uM measured after 24 hrs by HPLC analysis; type: ADME, cell-free; details: read-out: Drug metabolism
In short: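 Conjugate incubated in rat plasma at 37 °C for 24 h and compared with inactivated control plasma. Aliquots were taken at 0, 1, 2, 4 and 24 h and quenched with methanol containing 1.0 M HCl, then centrifuged. Remaining conjugate in the supernatant was quantified by reverse-phase HPLC with UV detection at 254 nm.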

Bone [29] = assay: Drug uptake in Sprague-Dawley rat bone at 8.9 uCi, iv administered as bolus dose after 28 days; type: ADME, organism-based, Bone element; details: in vivo, 672 h; in short: as §3
Liver [30] = assay: Drug uptake in Sprague-Dawley rat liver at 8.9 uCi, iv administered as bolus dose after 28 days; type: ADME, organism-based; details: in vivo, 672 h; in short: as §3
Spleen [31] = assay: Drug uptake in Sprague-Dawley rat spleen at 8.9 uCi, iv administered as bolus dose after 28 days; type: ADME, organism-based; details: in vivo, 672 h; in short: as §4
Kidney [32] = assay: Drug uptake in Sprague-Dawley rat kidney at 8.9 uCi, iv administered as bolus dose after 28 days; type: ADME, organism-based; details: in vivo, 672 h; in short: as §3
Rattus norvegicus [33] = assay: Toxicity in Sprague-Dawley rat assessed as behavioral change at 8.9 uCi, iv administered as bolus dose after 28 dyas; type: organism-based; details: in vivo
In short: (§5)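 Same dual-label study: female Sprague Dawley rats got one IV tail-vein bolus of [3H] (8.90 µCi) plus [14C] (1.77 µCi) conjugate, total 5.0 mg/kg, in Poloxamer 188/PBS vehicle at pH 8.0. Groups of three were sacrificed up to 28 days after dosing.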

Rattus norvegicus [34] = assay: Toxicity in Sprague-Dawley rat assessed as unusual reaction at 8.9 uCi, iv administered as bolus dose after 28 dyas; type: organism-based; details: in vivo; in short: as §5

**Q.** Which Drug metabolism (Plasma [1]) does the source give for [3H]c1ccc(C(F)(F)[C@@H](/C=C/[C@H]2CCC(=O)N2CCCCCCC(=O)OCC)OC(=O)Cc2ccc(COC(=O)N[C@@H](CC(C)C)C(=O)N[C@@H](CCCNC(=N)N)C(=O)Nc3ccc(COC(=O)NCCCC(O)(P(=O)(O)O)P(=O)(O)O)cc3)cc2)cc1 here?
**A.** Its Drug metabolism is 27%.

**Q.** What about the Drug metabolism (Plasma [2]) of the same compound?
**A.** Its Drug metabolism is 44%.

**Q.** What about the Drug metabolism (Plasma [3]) of the same compound?
**A.** Its Drug metabolism is 53%.

**Q.** And the Drug metabolism (Serum)?
**A.** Its Drug metabolism is under 3%.

**Q.** What about the Activity (Rattus norvegicus [4]) of the same compound?
**A.** Its Activity is “Toxic”.

**Q.** What about the Drug uptake (Liver [5]) of the same compound?
**A.** Its Drug uptake is “Active”.

**Q.** What about the Drug uptake (Bone [6]) of the same compound?
**A.** The Drug uptake was 2.5 %ID.

**Q.** What about the Drug uptake (Bone [7]) of the same compound?
**A.** Its Drug uptake is 2.1 %ID.

**Q.** What about the Drug uptake (Bone [8]) of the same compound?
**A.** Its Drug uptake is 2.12 %ID.

**Q.** What about the Drug uptake (Bone [9]) of the same compound?
**A.** Its Drug uptake is 1.3 %ID.

**Q.** What about the Drug uptake (Bone [10]) of the same compound?
**A.** The Drug uptake was 0.8 %ID.

**Q.** And the Drug uptake (Liver [11])?
**A.** The Drug uptake was 8.95 %ID.

**Q.** What about the Drug uptake (Liver [12]) of the same compound?
**A.** The Drug uptake was 2.33 %ID.

**Q.** And the Drug uptake (Liver [13])?
**A.** The Drug uptake was 0.48 %ID.

**Q.** And the Drug uptake (Liver [14])?
**A.** The Drug uptake was 0.3 %ID.

**Q.** And the Drug uptake (Spleen [15])?
**A.** Its Drug uptake is 0.35 %ID.

**Q.** And the Drug uptake (Spleen [16])?
**A.** Its Drug uptake is 0.22 %ID.

**Q.** What about the Drug uptake (Spleen [17]) of the same compound?
**A.** Its Drug uptake is 0.076 %ID.

**Q.** And the Drug uptake (Spleen [18])?
**A.** Its Drug uptake is 0.039 %ID.

**Q.** What about the Drug uptake (Kidney [19]) of the same compound?
**A.** Its Drug uptake is 0.21 %ID.

**Q.** And the Drug uptake (Kidney [20])?
**A.** Its Drug uptake is 0.11 %ID.

**Q.** What about the Drug uptake (Kidney [21]) of the same compound?
**A.** Its Drug uptake is 0.053 %ID.

**Q.** And the Drug uptake (Kidney [22])?
**A.** The Drug uptake was 0.026 %ID.

**Q.** And the Drug uptake (Heart [23])?
**A.** Its Drug uptake is 0.025 %ID.

**Q.** And the Drug uptake (Heart [24])?
**A.** Its Drug uptake is 0.021 %ID.

**Q.** What about the Drug uptake (Heart [25]) of the same compound?
**A.** The Drug uptake was 0.014 %ID.

**Q.** What about the Drug uptake (Brain [26]) of the same compound?
**A.** The Drug uptake was 0.022 %ID.

**Q.** And the Drug uptake (Brain [27])?
**A.** The Drug uptake was 0.025 %ID.

**Q.** What about the metabolised at 24 h, 100 µM [28] of the same compound?
**A.** The metabolised at 24 h, 100 µM was 55%.

**Q.** What about the Drug uptake (Bone [29]) of the same compound?
**A.** Its Drug uptake is 0.74 %ID.

**Q.** What about the Drug uptake (Liver [30]) of the same compound?
**A.** Its Drug uptake is 0.08 %ID.

**Q.** And the Drug uptake (Spleen [31])?
**A.** The Drug uptake was 0.037 %ID.

**Q.** And the Drug uptake (Kidney [32])?
**A.** The Drug uptake was 0.017 %ID.

**Q.** And the Activity (Rattus norvegicus [33])?
**A.** The Activity was “Non-Toxic”.

**Q.** What about the Activity (Rattus norvegicus [34]) of the same compound?
**A.** Its Activity is “Non-Toxic”.
